# Measured values: the RNAGym collection of RNA variant scans (doi:10.1126/science.aae0568)
# This sample holds only a part of the variants without activity.
# B1: tRNA (parent)
# chain: GUUCCGUUGGCGUAAUGGUAACGCGUCUCCCUCCUAAGGAGAAGACUGCGGGUUCGAGUCCCGUACGGAACG
# Variants of: B1
# Assay: yeast fitness relative to wild type (ratio to wild type); higher = fitter; tRNA-Arg(CCU), competitive growth, 37 C, YPD
# Method in brief: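 The tRNA-Arg(CCU) gene variants were made by chemical synthesis with a 3% per-site mutation rate at 69 sites and inserted at the native genomic locus of Saccharomyces cerevisiae. After pooling, the strains were competed in YPD at 37°C for 24 hours in six parallel replicates. Gene amplicons from the start population and each end population were read by 100-nucleotide paired-end sequencing, and Darwinian fitness relative to wild type was taken from genotype frequency changes. Genotypes needed ≥ 100 starting reads, and estimates < 0.5 were set to 0.5.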
row,Variant,yeast fitness
1,GUUCCGUUGGCGUGAUGGUAACGCGUCUUCCUCCUAAGGAAAAGACUGCGGGUGUGAGUCCCGUACGGUACG [A14G C29U G41A U54G C55U A69U],≤ 0.5
2,GUUCCGUUGGCGUAAUGCUGACGCGUCUCACUCCUAAGGAGAAGACUGCGGGUUCGAGUCCCGUACGGAACG [G18C A20G C30A],≤ 0.5
3,GUUCCGUUGGCGUAAUGGUAACGCGUCCCCCUCCUAAGGAGAAGACUGCGGGUUCGACUCCGGUACGGAUCG [U28C G58C C62G A70U],≤ 0.5
4,GUUCCGUUGGCGUAAUGGUAUAGCGUCUGCCUCCUAAGGAGAAGACUGCGGGUUAGAGCCCCGUACGGAACG [A21U C22A C29G C55A U59C],0.647
5,GUUCCGUUGGCGUAAUGGUAACGCGUUUCCCUCCUAAGGAGAAGUCUGCAGGUUCGAGUCCCGUACGGCACG [C27U A45U G50A A69C],≤ 0.5
6,GAUCCGUAGGCGUAAUGGUAACGCGUCUCCCUCAUAAGGAGAAGACUGCGGGUUCGAGUCCCGUUCGGAACG [U2A U8A C34A A65U],≤ 0.5
7,GCUCCGUUGGCGUAUUGGUUACGCGUCUCCCUCCUAAGGAGAAGACUGCGGGUUCGAGUCCCGUACGGUACG [U2C A15U A20U A69U],≤ 0.5
8,GUUCCGUUGGCGUAAUGGUUACGCGUCUCCCUCCUAAGCAGAAGACUGCGGGUUCGAGUCCCGUACGGAACG [A20U G39C],0.81
9,GUUCCGUUGGCGUAAUGGUGACGCGUCUCCCUCCUAAGGAGAAGACUGUGGGGUCGAGUCCCGUGCGGAACG [A20G C49U U53G A65G],≤ 0.5
10,GUUCCGUUGGCGUAAAGGUAACGCGUCUCCCUCCUAAGGAGAAGACUGCGGGUUCGAGUCCCGUGCGGAACG [U16A A65G],0.933
11,GUUCCGUUGGCGUAGUGGUAACGCGUCUCCCUCCUAAGGAGAAGACUGCGGGUUCGAGUCAGGUACGAAACG [A15G C61A C62G G68A],≤ 0.5
12,GUUCCGUUGACGUAAUGGUGACACGUCUCCCUCCUAGGGCGAAGACUGCGGGUUCGAGUCCCGUAUGGAACG [G10A A20G G23A A37G A40C C66U],≤ 0.5
13,GUUCCGUUGGCGUAAUGCUAAUGCGUCUCCCUCGUAAGGAGAAGACUGCGGGUUCGAGUCCCGUACGGAACG [G18C C22U C34G],0.688
14,GUUCGGUUGGCGUAAUGGUAACGCGUCUCCCUCCUAAGGAGAAGACUGCGGGUCCCAAUCCCGUACGGAACG [C5G U54C G56C G58A],≤ 0.5
15,GUUCCGUUGGCGUAAUGGUAACGCGUCUCCCUCCUAAGAAGAAGACUGCGGGUUCGAGUCGCGUACGGAACG [G39A C61G],0.585
16,GUUCCGUUGGCGUAAUGGUAACGCGUCUCCCUCCUAAGGUGAAGACUGCGGGUUCGAGUCCCGCACGGAUCG [A40U U64C A70U],0.727
17,GUUCCGUUGGCGUAAUGGUAACGCGCCUCCCUUCUAAGGAGAAGACUGCGGGAUCGAGUCCCGUAAGGAACG [U26C C33U U53A C66A],≤ 0.5
18,GUUCCGUUGGCGUAAUGGUAACGCGUGUCUCUCCUAAGGAGAAGAAUGCGGGUUCGAGUCCCGUACGGAACG [C27G C30U C46A],0.655
19,GUUCGGUUCGCGUAAUGGUAACGCGUCUCCCUCCUGAGGAGAAGAUUGCGGGUUCGAGUCCCGUACGGAACG [C5G G9C A36G C46U],≤ 0.5

row,Variant,yeast fitness
1,GUUCCGUUGGCGUAAUGGUAACGCGUCUCCCUCCUAAGCAGAAAACUGCGGGUUCGAGUCCGGUACGGAACG [G39C G44A C62G],0.589
2,GUUCCGUUGGCGUAAUGGUAACGCGUCUCCGUCCUAAGGAGUCGACUGCGGGUUCGAGUCCCGUACGGAACG [C31G A42U A43C],1.15
3,GUUCCGUUGGCGUAAUGGUAACGCGUCUCCCUCCUAAGGAGAAGACUGCGGGUUCGAGUCGCCUACGGAACG [C61G G63C],0.532
4,GUUCCGUUGGCGUAAUGGUAACGCCUCUCCGUCGUAAGGAGAAGACUGCGGGUUCGCGUCCCGUACGGAACG [G25C C31G C34G A57C],≤ 0.5
5,GUUCCGUUGGCGUAAUGGUAACGCGUCUCGCUCCUAAGGAGAAGGCUGCGGGUUCGAGUCCCGUACGGAACG [C30G A45G],0.698
6,GUUACGUUGGCGUAAUGAUAACGCGUCUCCCUCCUAAGGAGAAGACUGCGGGUUCGAAUCCCGUACGGAUCG [C4A G18A G58A A70U],≤ 0.5
7,GUUCUGUCGGCGUAAUGGUGACGCGUCUCACUCCUAAGGAGAAGACUGCGGGUUCGAGUCCCGUACGUAACG [C5U U8C A20G C30A G68U],≤ 0.5
8,GUUCCGUUCGCGUAAUGGUAACGCGUUUCCCUCCUAAGGAGUAGACUGCGGGUUGGAGUCCCGUACGGAACG [G9C C27U A42U C55G],≤ 0.5
9,GUUCCGUUGGUGUAAUGGUGACGCGUCUCCCUCCUAAGGAGAAGACUGCGGGUUCGAGACCCGUACGGAACG [C11U A20G U59A],0.514
10,GAGCCGUUGGAAUAACGGUAAGGCGUCUCCCUCCUAAGGAGAAGACUGCGGGUUCGAGUCCUGUACGGAACG [U2A U3G C11A G12A U16C C22G C62U],≤ 0.5
11,GUUUCGUUGGCGUAAUGGUAACGCGUCUCCCUCCUAUGGAGAAGACUGCGGAUUCGAGUCCCGUACGGAACG [C4U A37U G52A],≤ 0.5
12,GUUCCGAUGGCGUAAUGGUACCGCGUCUCCCUCCUGAGGAGAAGACUGCGGGUUCGAGUCCCGUACGCAACG [U7A A21C A36G G68C],≤ 0.5
13,GUACCGUUGGCGUAAUGGUAACGCGUCUCCCUCCUAAGGUGAAGACUGCGGGUUCGAGUCCCGUACGGAACG [U3A A40U],0.841
14,GUCCCGUUGGCGUAAUGGUAACGCGUCUUCCUACUAAGGCGAAGACUGCGGGUUCGAGUCCCGUACGGAACG [U3C C29U C33A A40C],≤ 0.5
15,GUUCCGUUGGUGUACUGGUAACGCGUAUCCCUCCUAAGCAGAAGACUGCGGGUUCGAGUCCCGUACGGAACG [C11U A15C C27A G39C],≤ 0.5
16,GUUCCGUUGGCGUAAUGGUAACGCGUUUCGCUGGUAAGGUGAAGACUGCGGCUUCCAGUCCCGUACGGAACG [C27U C30G C33G C34G A40U G52C G56C],≤ 0.5
17,GUUCCGUUGGCGUAAUGGUAACGCGUGUCCCUCCUAAGGAGAAGACUGCGGGUUCGAGUCCCGUACUGAACG [C27G G67U],0.632
18,GUUCCGUUCGCGUAAUGGUGACGCGUCUCCCUCCUAAGGAGAAGACUGCGGGUUCGAGUCCCGUACGGAACG [G9C A20G],0.668
19,GUUCCGCUGGCGUAAUGGUAACGCGUCUCCCUCCUUAGGAGAAGACUGCCGGUUCGAGUACCGUACGGAACG [U7C A36U G50C C60A],0.57
